One block for each compound: values may come before it. Activity calls are given as the source filed them. The calls are words filed in the database; no cut-off is given here.
What was measured:
[1] = molecular target: Rho-associated protein kinase 2 (Homo sapiens, UniProt O75116); assay: Inhibition of ROCK2 (unknown origin) using KEAKEKRQEQIAKRRRLSSLRASTSKSGGSQK-peptide as substrate incubated for 30 mins in presence of [gamma-33P]-ATP
[2] = molecular target: T1, Nuclear factor erythroid 2-related factor 2 (Mus musculus) (UniProt Q60795); assay: Activation of Nrf2 transcriptional activity in KEAP1+/+ mouse embryonic fibroblast cells assessed as increase in NQO1 mRNA levels at 20 uM by RT-qPCR analysis; format: cell-based; details: filed as activator, time 4-24 hrs, TDE = time-dependent effect
T1 sequence (whole entry): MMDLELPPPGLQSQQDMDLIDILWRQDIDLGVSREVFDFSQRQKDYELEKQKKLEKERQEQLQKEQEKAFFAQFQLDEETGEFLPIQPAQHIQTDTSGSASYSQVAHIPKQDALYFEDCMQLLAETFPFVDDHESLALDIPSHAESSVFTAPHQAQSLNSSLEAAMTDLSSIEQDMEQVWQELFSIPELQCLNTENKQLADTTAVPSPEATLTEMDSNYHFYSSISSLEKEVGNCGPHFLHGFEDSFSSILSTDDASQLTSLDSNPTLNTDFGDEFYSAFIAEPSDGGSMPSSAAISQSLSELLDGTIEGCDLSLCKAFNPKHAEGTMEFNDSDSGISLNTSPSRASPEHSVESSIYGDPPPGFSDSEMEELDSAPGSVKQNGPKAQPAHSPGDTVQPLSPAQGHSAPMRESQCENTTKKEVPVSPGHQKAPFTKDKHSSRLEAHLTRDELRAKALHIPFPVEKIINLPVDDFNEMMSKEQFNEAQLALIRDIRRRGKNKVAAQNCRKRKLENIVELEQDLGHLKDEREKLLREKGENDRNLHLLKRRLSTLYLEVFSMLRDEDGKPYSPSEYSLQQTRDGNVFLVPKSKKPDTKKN
Outline: (§1)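 Keap1+/+ and Keap1–/– MEFs were grown in DMEM with 10% FBS and treated at 20 μM for 4, 8 and 24 h. HMOX1 and NQO1 mRNA measured by qRT-PCR, normalized to β-actin mRNA. n = 4 ± S.E.M., experiments done twice; two-way ANOVA with Bonferroni post hoc.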

[3] = molecular target: T2, Nuclear factor erythroid 2-related factor 2 (Homo sapiens) (UniProt Q16236); assay: Activation of Nrf2 transcriptional activity in human SH-SY5Y cells assessed as increase in HMOX1 mRNA expression at 20 uM by RT-qPCR analysis; format: cell-based; details: filed as activator, time 4-24 hrs, TDE = time-dependent effect
T2 sequence (whole entry): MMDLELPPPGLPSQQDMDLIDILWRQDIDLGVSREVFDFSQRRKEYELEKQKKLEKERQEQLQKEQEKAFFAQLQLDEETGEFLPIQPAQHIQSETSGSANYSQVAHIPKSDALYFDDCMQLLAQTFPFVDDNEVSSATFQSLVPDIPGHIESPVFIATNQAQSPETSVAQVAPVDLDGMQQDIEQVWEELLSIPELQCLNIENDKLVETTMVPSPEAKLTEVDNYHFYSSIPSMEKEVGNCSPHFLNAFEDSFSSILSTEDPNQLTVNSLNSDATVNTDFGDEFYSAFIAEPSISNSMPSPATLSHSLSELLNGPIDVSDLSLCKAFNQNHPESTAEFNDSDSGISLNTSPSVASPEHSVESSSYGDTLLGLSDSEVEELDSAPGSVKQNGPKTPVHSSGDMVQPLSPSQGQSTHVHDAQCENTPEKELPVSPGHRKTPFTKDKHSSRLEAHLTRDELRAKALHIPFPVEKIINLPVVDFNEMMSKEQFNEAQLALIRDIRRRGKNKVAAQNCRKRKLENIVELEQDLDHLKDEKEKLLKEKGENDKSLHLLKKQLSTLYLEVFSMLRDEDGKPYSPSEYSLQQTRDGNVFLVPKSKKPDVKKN
Outline: (§2)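 SH-SY5Y cells (DMEM/Ham's F12, 10% FBS) were treated at 20 μM for 4, 8 and 24 h. HMOX1 and NQO1 mRNA measured by qRT-PCR, normalized to β-actin mRNA. Mean of n = 4 ± S.E.M., experiments done twice.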

[4] = molecular target: T2, Nuclear factor erythroid 2-related factor 2 (Homo sapiens); assay: Induction of Nrf2 signalling pathway in human lymphoblast assessed as increase in HMOX1 mRNA level at 20 uM measured after 24 hrs by RT-qPCR analysis; format: cell-based; details: Lymphoblastoid cell, filed as activator
Outline: (§3)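 EBV-immortalized lymphoblastoid lines from controls, sALS and SOD1-ALS patients were grown in RPMI-1640 with 10% FBS. They were seeded at 1 × 10^6 cells/mL, serum-starved 12 h, then treated at 20 μM for 24 h. HMOX1 and NQO1 mRNA measured by qRT-PCR, normalized to β-actin mRNA. n = 6–7 controls, 5–6 sALS, 4 SOD1-ALS, ± S.E.M.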

Homo sapiens = species: Homo sapiens; assay: Selectivity ratio of CD for Nrf2 activation in HEK293T cells to IC50 for inhibition of ROCK2 (unknown origin); format: cell-based
Outline: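 Ratio of CD to ROCK2 IC50. CD is the concentration doubling ARE-luciferase over basal in transfected HEK293T cells after 16 h. […] Reactions were stopped with orthophosphoric acid and captured on P81 filters.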

[5] = molecular target: T2, Nuclear factor erythroid 2-related factor 2 (Homo sapiens); assay: Induction of Nrf2 signalling pathway in ALS patient derived human lymphoblasts harboring SOD1 mutation assessed as increase in HMOX1 protein level at 20 uM measured after 24 hrs by immunoblot analysis; format: cell-based; details: Lymphoblastoid cell, filed as activator
[6] = molecular target: Keap1/Nrf2 (Homo sapiens) (UniProt Q16236+Q14145); assay: Inhibition of Nrf2 (unknown origin)/KEAP1 (unknown origin) protein-protein interaction by measuring inflection temperature at 100 uM by differential scanning fluorimetry; format: protein assay
[7] = molecular target: T2, Nuclear factor erythroid 2-related factor 2 (Homo sapiens); assay: Activation of Nrf2 transcriptional activity in human SH-SY5Y cells assessed as increase in HO-1 protein levels at 20 uM incubated for 24 hrs by immunoblot analysis; format: cell-based; details: filed as activator
Outline: (§4)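 SH-SY5Y cells exposed to 20 μM for 4, 8 and 24 h. […] Densitometry normalized to β-actin. Duplicate, at least twice; one-way ANOVA with Tukey post-test.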

[8] = molecular target: T2, Nuclear factor erythroid 2-related factor 2 (Homo sapiens); assay: Induction of Nrf2 signalling pathway in human lymphoblast assessed as increase in Nrf2 protein level at 20 uM measured after 24 hrs by immunoblot analysis; format: cell-based; details: Lymphoblastoid cell, filed as activator
[9] = molecular target: T2, Nuclear factor erythroid 2-related factor 2 (Homo sapiens); assay: Activation of Nrf2 transcriptional activity in human SH-SY5Y cells assessed as increase in NQO1 mRNA expression at 20 uM by RT-qPCR analysis; format: cell-based; details: filed as activator, time 4-24 hrs, TDE = time-dependent effect; outline: as §2
[10] = molecular target: T2, Nuclear factor erythroid 2-related factor 2 (Homo sapiens); assay: Activation of Nrf2 transcriptional activity in HEK293T cells transfected with TK-Renilla reporter vector and cotransfected with ARE-LUC vector measured after 16 hrs by dual-luciferase reporter gene assay; format: cell-based; details: filed as activator, dose 6-60 µM, DDE = dose-dependent effect
Outline: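 HEK293T cells were seeded and cultured 16 h, then co-transfected by calcium phosphate with 3×ARE-LUC and TK-Renilla. […] Lysates were read by dual-luciferase. Triplicates, at least twice. CD is the concentration that doubles luciferase over basal.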

[11] = molecular target: T2, Nuclear factor erythroid 2-related factor 2 (Homo sapiens); assay: Induction of Nrf2 signalling pathway in ALS patient derived human lymphoblasts harboring SOD1 mutation assessed as increase in HMOX1 mRNA level at 20 uM measured after 24 hrs by RT-qPCR analysis; format: cell-based; details: Lymphoblastoid cell, filed as activator; outline: as §3
[12] = molecular target: T2, Nuclear factor erythroid 2-related factor 2 (Homo sapiens); assay: Induction of Nrf2 signalling pathway in ALS patient derived human lymphoblasts harboring SOD1 mutation assessed as increase in NQO1 mRNA level at 20 uM measured after 24 hrs by RT-qPCR analysis; format: cell-based; details: Lymphoblastoid cell, filed as activator; outline: as §3
[13] = molecular target: T2, Nuclear factor erythroid 2-related factor 2 (Homo sapiens); assay: Induction of Nrf2 signalling pathway in human lymphoblast assessed as increase in NQO1 mRNA level at 20 uM measured after 24 hrs by RT-qPCR analysis; format: cell-based; details: Lymphoblastoid cell, filed as activator; outline: as §3
Albumin [14] = molecular target: T3, Albumin (Homo sapiens, UniProt P02768); assay: Binding affinity to human serum albumin assessed as Stern-Volmer quenching constant by Stern-Volmer plot analysis; format: ADME; details: isolated protein
Albumin [15] = molecular target: T3, Albumin; assay: Binding affinity to human serum albumin assessed as association constant by Scatchard equation; format: ADME; details: isolated protein
[16] = molecular target: T2, Nuclear factor erythroid 2-related factor 2 (Homo sapiens); assay: Activation of Nrf2 transcriptional activity in human SH-SY5Y cells assessed as induction of accumulation of Nrf2 in nucleus at 20 uM incubated for 30 to 240 mins by Immunoblotting analysis; format: cell-based; details: filed as activator, time 60-240 min, in the assay text read “60 to 240 mins” for “30 to 240 mins”
Outline: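 SH-SY5Y cells treated at 20 μM for 1, 2 and 4 h. Cytosolic and nuclear fractions were prepared by hypotonic NP-40 lysis followed by a nuclear extraction buffer. […] Duplicate, at least twice.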

[17] = molecular target: T2, Nuclear factor erythroid 2-related factor 2 (Homo sapiens); assay: Induction of Nrf2 signalling pathway in ALS patient derived human lymphoblasts harboring SOD1 mutation assessed as increase in NQO1 protein level at 20 uM measured after 24 hrs by immunoblot analysis; format: cell-based; details: Lymphoblastoid cell, filed as activator
[18] = Stability in pooled human liver microsomes assessed as intrinsic clearance at 8 uM in presence of NADPH measured upto 60 mins by HPLC-MS analysis; format: ADME, Microsome; details: 1 h
[19] = molecular target: T1, Nuclear factor erythroid 2-related factor 2 (Mus musculus); assay: Activation of Nrf2 transcriptional activity in KEAP1-/- mouse embryonic fibroblast cells assessed as increase in HMOX1 mRNA levels at 20 uM measured upto 24 hrs by RT-qPCR analysis; format: cell-based; details: filed as activator; outline: as §1
[20] = molecular target: T1, Nuclear factor erythroid 2-related factor 2 (Mus musculus); assay: Activation of Nrf2 transcriptional activity in KEAP1+/+ mouse embryonic fibroblast cells assessed as increase in HMOX1 mRNA levels at 20 uM by RT-qPCR analysis; format: cell-based; details: filed as activator, time 4-24 hrs, TDE = time-dependent effect; outline: as §1
[21] = molecular target: T2, Nuclear factor erythroid 2-related factor 2 (Homo sapiens); assay: Activation of Nrf2 transcriptional activity in human SH-SY5Y cells assessed as increase in NQO1 protein levels at 20 uM incubated for 24 hrs by immunoblot analysis; format: cell-based; details: filed as activator; outline: as §4
[22] = molecular target: T2, Nuclear factor erythroid 2-related factor 2 (Homo sapiens); assay: Induction of Nrf2 signalling pathway in human lymphoblast assessed as increase in NQO1 protein level at 20 uM measured after 24 hrs by immunoblot analysis; format: cell-based; details: Lymphoblastoid cell, filed as activator
[23] = molecular target: T2, Nuclear factor erythroid 2-related factor 2 (Homo sapiens); assay: Induction of Nrf2 signalling pathway in human lymphoblast assessed as increase in HMOX1 protein level at 20 uM measured after 24 hrs by immunoblot analysis; format: cell-based; details: Lymphoblastoid cell, filed as activator

T3 sequence (P02768 whole entry): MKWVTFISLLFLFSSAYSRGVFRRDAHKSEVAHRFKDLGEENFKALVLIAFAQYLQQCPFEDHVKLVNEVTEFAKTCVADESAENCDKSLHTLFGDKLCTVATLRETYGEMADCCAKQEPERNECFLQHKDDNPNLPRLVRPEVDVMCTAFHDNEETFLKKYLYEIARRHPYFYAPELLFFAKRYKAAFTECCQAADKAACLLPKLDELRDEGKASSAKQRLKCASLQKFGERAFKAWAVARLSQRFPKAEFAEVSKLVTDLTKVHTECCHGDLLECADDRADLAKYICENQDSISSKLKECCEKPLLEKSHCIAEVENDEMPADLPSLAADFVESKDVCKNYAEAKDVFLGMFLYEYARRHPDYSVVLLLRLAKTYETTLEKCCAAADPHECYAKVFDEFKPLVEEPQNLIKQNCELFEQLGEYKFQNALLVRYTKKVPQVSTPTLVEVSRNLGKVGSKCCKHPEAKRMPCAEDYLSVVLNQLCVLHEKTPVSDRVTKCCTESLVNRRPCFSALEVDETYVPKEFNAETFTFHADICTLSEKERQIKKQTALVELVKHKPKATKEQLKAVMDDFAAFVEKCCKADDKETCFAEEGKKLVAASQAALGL
Sequence of Rho-associated protein kinase 2 (O75116 whole entry): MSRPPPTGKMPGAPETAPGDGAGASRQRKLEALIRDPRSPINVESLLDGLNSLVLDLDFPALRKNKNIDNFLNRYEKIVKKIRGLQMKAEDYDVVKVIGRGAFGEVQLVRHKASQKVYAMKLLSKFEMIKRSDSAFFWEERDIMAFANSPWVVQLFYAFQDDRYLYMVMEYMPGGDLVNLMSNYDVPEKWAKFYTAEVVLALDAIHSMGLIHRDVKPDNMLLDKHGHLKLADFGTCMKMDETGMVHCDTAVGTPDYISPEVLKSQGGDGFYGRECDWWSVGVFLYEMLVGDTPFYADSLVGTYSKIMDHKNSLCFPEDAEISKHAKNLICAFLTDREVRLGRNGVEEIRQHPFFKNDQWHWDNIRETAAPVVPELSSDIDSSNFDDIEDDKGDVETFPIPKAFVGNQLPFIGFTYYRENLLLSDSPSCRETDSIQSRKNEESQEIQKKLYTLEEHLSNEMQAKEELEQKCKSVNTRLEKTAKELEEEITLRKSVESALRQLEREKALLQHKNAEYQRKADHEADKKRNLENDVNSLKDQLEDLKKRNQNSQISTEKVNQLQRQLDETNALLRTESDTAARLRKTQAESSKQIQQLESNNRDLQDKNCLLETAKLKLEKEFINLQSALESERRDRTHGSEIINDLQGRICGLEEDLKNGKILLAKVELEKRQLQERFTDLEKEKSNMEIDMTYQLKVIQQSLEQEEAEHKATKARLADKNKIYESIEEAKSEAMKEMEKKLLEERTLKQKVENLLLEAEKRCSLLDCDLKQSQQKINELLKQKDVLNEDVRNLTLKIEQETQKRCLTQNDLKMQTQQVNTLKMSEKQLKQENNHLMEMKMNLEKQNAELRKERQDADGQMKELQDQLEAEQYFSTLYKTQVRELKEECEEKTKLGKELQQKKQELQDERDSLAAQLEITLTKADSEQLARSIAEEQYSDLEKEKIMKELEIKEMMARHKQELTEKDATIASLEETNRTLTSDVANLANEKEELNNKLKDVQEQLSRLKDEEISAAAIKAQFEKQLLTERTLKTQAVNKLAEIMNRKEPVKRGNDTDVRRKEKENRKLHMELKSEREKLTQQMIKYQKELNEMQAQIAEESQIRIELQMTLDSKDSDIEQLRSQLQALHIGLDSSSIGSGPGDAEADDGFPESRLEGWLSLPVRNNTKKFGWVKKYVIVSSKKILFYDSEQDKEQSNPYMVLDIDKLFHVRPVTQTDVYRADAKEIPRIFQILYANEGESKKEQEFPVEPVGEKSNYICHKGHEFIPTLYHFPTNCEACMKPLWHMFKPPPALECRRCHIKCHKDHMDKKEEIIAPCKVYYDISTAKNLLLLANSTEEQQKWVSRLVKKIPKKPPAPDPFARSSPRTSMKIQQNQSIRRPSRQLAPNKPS
Sequence of Keap1/Nrf2 (Homo sapiens) (Q14145 whole entry, looked up, one chain of several): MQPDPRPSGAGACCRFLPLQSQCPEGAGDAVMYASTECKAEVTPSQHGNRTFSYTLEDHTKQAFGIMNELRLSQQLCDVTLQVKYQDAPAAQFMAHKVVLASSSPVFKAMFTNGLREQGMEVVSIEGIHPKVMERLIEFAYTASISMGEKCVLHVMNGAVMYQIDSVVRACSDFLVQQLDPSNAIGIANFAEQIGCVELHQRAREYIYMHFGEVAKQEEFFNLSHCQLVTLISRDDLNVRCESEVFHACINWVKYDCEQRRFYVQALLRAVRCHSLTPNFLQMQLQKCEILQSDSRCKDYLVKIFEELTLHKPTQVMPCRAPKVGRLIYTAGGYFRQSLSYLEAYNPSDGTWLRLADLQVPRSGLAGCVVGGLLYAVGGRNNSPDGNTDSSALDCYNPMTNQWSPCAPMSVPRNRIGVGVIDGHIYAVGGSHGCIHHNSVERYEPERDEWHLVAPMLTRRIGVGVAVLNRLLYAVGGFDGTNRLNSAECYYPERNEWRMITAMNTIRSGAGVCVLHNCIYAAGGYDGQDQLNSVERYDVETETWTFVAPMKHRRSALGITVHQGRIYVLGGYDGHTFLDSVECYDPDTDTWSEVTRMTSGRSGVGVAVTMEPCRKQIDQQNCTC

- IC50 [1]: > 10 µM
SMILES: COc1cc(CCC(=O)N2CCN(S(=O)(=O)c3cccc4cnccc34)CC2)ccc1O

- Activity [2]: Tde
- Activity [3]: Tde
- Activity [4]: Active
- Activity [5]: Active
- deltaT [6]: 0.2 °C
- Activity [7]: Active
- Activity [8]: Active
- Activity [9]: Tde
- Activity [10]: Dde
- Activity [11]: Active
- Activity [12]: Active
- Activity [13]: Active
- KSV (Albumin [14]): 1.68 10^5L/mol
- ka (Albumin [15]): 7.94 10^5L/mol
- Activity [16]: Active
- Activity [17]: Active
- CLint [18]: 15.3 µL/min/mg
- Activity [19]: Active
- Activity [20]: Tde
- Activity [21]: Active
- Activity [22]: Active
- Activity [23]: Active
SMILES: O=C(CCc1ccc(O)c(O)c1)N1CCCN(S(=O)(=O)c2cccc3cnccc23)CC1
- Selectivity ratio (Homo sapiens): 1.4

- Activity [10]: Dde
SMILES: O=C(/C=C/c1ccc(O)c(O)c1)N1CCCN(S(=O)(=O)c2cccc3cnccc23)CC1
- Selectivity ratio (Homo sapiens): 5.2

- Activity [10]: Dde
SMILES: O=C(CCc1ccc(O)c(O)c1)N1CCN(S(=O)(=O)c2cccc3cnccc23)CC1
- Selectivity ratio (Homo sapiens): 46.9
